These results are taken from PMC4955361 (Bioorganic & medicinal chemistry letters, 2016).

The nature of data set [1]: Metabolite identification. The class given is in vitro ADME. The settings on record: human hepatic microsomes, NADPH-dependent.
Data set [2] is described as follows: Intrinsic clearance in rat hepatic microsomes. As to conditions: predicted hepatic clearance from in vitro intrinsic clearance. The class given is in vitro ADME.
A short description of data set [3]: Metabolite identification. Type of data set: in vitro ADME. As to conditions: rat hepatic microsomes, NADPH-dependent.
Data set [4] can be described thus: Intrinsic clearance in human hepatic microsomes. Type of data set: in vitro ADME. The settings on record: predicted hepatic clearance from in vitro intrinsic clearance.
Data set [5] has as its target T1, M5 (Homo sapiens, UniProt P08912).
T1 sequence (P08912 1-532): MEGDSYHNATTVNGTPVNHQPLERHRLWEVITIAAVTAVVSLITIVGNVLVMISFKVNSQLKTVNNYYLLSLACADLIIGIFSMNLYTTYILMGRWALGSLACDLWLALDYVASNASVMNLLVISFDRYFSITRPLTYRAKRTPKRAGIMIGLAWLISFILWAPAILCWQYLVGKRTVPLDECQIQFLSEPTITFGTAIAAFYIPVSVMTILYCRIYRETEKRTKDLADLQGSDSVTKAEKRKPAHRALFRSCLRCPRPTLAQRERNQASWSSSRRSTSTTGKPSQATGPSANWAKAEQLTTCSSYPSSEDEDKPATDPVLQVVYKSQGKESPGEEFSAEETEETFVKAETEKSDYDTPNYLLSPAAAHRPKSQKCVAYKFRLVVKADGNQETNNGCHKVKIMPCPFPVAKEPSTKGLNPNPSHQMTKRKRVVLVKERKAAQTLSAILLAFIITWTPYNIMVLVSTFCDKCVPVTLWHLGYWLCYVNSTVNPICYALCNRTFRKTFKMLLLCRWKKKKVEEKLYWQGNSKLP
In words: Muscarinic receptor subtype selectivity, M5. Type of data set: cell-based. As to conditions: for potency at M5 relative to M4: antagonist; for selectivity versus M5: data not shown.

The target in the next data set is M3 (Homo sapiens, UniProt P20309). In words: Muscarinic receptor subtype selectivity, M3. The class given is cell-based. The settings on record: antagonist.
Another data set relates to CYP450. Put plainly: CYP450 inhibition profile. The class given is in vitro ADME. As to conditions: in words.
For a further data set, the target named is T2, M2 (Homo sapiens, UniProt P08172).
T2 sequence (P08172 1-466): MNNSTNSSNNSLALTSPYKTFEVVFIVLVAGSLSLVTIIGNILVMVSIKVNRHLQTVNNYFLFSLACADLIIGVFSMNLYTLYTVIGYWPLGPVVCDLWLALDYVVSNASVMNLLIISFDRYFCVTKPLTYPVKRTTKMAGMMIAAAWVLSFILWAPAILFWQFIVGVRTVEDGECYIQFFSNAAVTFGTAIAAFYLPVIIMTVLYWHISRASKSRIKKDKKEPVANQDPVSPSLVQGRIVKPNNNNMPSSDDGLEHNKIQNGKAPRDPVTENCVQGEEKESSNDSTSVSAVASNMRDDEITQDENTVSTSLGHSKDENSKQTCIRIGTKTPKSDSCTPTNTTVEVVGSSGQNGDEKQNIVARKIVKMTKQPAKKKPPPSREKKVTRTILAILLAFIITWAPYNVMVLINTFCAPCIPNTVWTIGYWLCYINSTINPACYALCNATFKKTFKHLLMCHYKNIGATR
Put plainly: Muscarinic receptor subtype selectivity, M2. Type of data set: cell-based. The settings on record: antagonist.

Data set [6] deals with T3, M1 (Homo sapiens, UniProt P11229).
T3 sequence (P11229 1-460): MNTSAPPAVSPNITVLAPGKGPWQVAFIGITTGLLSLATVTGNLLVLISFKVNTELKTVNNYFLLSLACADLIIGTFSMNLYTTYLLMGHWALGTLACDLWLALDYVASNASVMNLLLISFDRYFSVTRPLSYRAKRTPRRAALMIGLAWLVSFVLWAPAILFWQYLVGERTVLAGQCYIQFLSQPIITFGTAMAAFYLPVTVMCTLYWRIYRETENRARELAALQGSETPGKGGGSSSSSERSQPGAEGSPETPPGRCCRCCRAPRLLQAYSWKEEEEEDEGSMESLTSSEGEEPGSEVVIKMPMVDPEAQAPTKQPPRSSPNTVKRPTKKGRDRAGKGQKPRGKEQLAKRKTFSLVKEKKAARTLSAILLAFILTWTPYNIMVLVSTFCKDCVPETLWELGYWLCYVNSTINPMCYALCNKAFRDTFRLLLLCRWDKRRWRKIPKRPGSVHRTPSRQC
In words: Muscarinic receptor subtype selectivity, M1. The class given is cell-based. The settings on record: for potency at M1 relative to M4: antagonist; for selectivity versus M1: data not shown.

Another data set has as its system rats. As to conditions: by potentiation of receptor activation by endogenous acetylcholine; cited from earlier work.
For another data set, the system named is rodent. As to conditions: cited from earlier work.
Data set [7] in a line: Rat brain:plasma distribution. Type of data set: in vivo. As to conditions: in words.
A further data set addresses T4, human M4 (Homo sapiens, UniProt P08173).
T4 sequence (P08173 1-479): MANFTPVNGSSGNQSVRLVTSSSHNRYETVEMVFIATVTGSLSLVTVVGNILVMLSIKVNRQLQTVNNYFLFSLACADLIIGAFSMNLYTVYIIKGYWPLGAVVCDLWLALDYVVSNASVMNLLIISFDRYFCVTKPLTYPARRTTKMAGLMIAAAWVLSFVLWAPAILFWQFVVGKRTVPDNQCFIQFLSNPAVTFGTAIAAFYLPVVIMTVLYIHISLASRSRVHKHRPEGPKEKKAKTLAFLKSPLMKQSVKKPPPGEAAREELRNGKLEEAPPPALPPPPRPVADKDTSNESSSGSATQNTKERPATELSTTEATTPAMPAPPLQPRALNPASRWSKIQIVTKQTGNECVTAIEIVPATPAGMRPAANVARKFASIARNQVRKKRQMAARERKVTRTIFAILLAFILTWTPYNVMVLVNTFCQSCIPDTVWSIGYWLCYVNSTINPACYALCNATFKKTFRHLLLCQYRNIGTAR
The class given is cell-based. The settings on record: read-out: % ACh Max ± SEM. The essentials:
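Functional Ca2+ mobilization read-out in CHO cells co-expressing human M4 and the chimeric G protein Gqi5. Test compound is applied with a fixed ~EC20 concentration of acetylcholine. PAM potency is reported as EC50/pEC50 and efficacy as % of the acetylcholine maximum. Values are means of at least three independent determinations.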

The target in data set [8] is T1, M5. Put plainly: Built-in HTS counterscreen, human M5. Type of data set: cell-based.
Data set [9] addresses T3, M1. In words: Built-in HTS counterscreen, human M1. Type of data set: cell-based.

SMILES strings stand for the structures.

Sequence of M3 (P20309 whole entry): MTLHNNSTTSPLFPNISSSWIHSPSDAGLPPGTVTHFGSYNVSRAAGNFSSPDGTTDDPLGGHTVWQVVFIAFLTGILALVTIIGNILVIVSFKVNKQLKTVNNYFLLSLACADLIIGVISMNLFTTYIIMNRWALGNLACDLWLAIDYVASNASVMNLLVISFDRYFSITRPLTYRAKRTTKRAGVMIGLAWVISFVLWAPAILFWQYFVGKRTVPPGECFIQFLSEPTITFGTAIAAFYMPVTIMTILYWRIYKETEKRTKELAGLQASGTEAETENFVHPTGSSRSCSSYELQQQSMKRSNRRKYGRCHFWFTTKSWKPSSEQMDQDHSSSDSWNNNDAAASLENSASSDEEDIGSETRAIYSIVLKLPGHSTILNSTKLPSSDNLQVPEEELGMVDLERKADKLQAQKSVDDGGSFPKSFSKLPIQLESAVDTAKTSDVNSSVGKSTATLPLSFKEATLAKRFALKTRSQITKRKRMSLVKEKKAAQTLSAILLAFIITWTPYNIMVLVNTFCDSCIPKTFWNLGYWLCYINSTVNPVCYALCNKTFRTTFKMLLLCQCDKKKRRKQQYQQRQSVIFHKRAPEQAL

Regarding `Cc1ccc(OC2CCN(c3ncnc4sc(C)c(C)c34)CC2)cn1` [14b], the “major metabolic route in human” value in data set [1] is on record as “heteroatom (likely the thiophene sulfur) oxidation”. Further, the “predicted CLhep, rat” value in data set [2] is reported as 68 mL/min/kg. For the same compound, the “major pathway of metabolism in rat” value in data set [3] is “hydroxylation of the 5,6-dimethyl moiety”. The “predicted CLhep, human” value in [4] is 20 mL/min/kg.
Consider `CCCCN(c1ccc(C)nc1)C1CCN(c2ncnc3sc(C)c(C)c23)CC1` [compound 20], for which the “potency at M5 relative to M4” value at M5 [5] was “similarly potent”. For the same compound, on M3, the “potency at M3 relative to M4” value is recorded as “similarly potent”. For the same compound, the CYP450 inhibition profile entry in the data set with CYP450 is “acceptable”. Further, the “potency at M2 relative to M4” value on M2 is listed as “similarly potent”. In addition, on M1 [6], the “potency at M1 relative to M4” value was “similarly potent”.
As for `CCCN(c1ccc(C)nc1)C1CCN(c2ncnc3sc(C)c(C)c23)CC1` [compound 19], at M5 [5], the “potency at M5 relative to M4” value is given as “similarly potent”. For the same compound, the “potency at M3 relative to M4” value at M3 was “similarly potent”. In addition, the CYP450 inhibition profile entry in the data set on CYP450 was “acceptable”. Further, on M2, the “potency at M2 relative to M4” value is “similarly potent”. Also, at M1 [6], the “potency at M1 relative to M4” value is on record as “similarly potent”.
On to `Cc1sc2ncnc(N3CCC(C(=O)Nc4ccc(F)cc4Cl)CC3)c2c1C` [10g], for which, on M5 [5], the “selectivity versus M5” value was “retaining selectivity”. Also, the “selectivity versus M1” value on M1 [6] was “retaining selectivity”.
In the case of `COc1ccc(CNC(=O)c2sc3nc(C)cc(C)c3c2N)cc1` [VU0152100], the “antipsychotic-like activity in rats” value with rats is recorded as “displayed antipsychotic-like activity”.
On to `Cc1sc2ncnc(N3CCC(C(=O)N4CCCC4)CC3)c2c1C` [11a], for which the “predicted CLhep, rat” value in data set [2] was 67 mL/min/kg. In addition, the “predicted CLhep, human” value in [4] was 16 mL/min/kg.
With `Cc1sc2ncnc(N3CCC(C(=O)Nc4ccc(S(C)(=O)=O)cc4)CC3)c2c1C` [10e], the “selectivity versus M5” value on M5 [5] is “retaining selectivity”. Moreover, at M1 [6], the “selectivity versus M1” value was “retaining selectivity”.
On to `Cc1nnc2sc(C(=O)NCc3ccc(S(=O)(=O)C(F)(F)F)cc3)c(N)c2c1C` [VU0467154], for which, in the data set on rodent, the “in vivo efficacy in rodent antipsychotic and cognition models” value is “robust in vivo efficacy”.
On to `Cc1sc2ncnc(N3CCC(C(=O)Nc4ccc(S(N)(=O)=O)cc4)CC3)c2c1C` [compound 5], for which the CNS penetration entry in data set [7] is on record as “not CNS penetrant”. Further, the Emax at human M4 is 91 ± 4%. For the same compound, the “activity on human M5” value on M5 [8] is “inactive”. The “activity on human M1” value on M1 [9] is “inactive”.
In the case of `Cc1sc2ncnc(N3CCC(C(=O)Nc4cc(Cl)ccc4Cl)CC3)c2c1C` [10h], the “selectivity versus M5” value at M5 [5] is “retaining selectivity”. For the same compound, on M1 [6], the “selectivity versus M1” value was “retaining selectivity”.
Take `Cc1ccc(OC2CCN(c3ncnc4ccc(F)cc34)CC2)cn1` [17b]: in [2], the “predicted CLhep, rat” value was 50 mL/min/kg. In addition, the “predicted CLhep, human” value in data set [4] was 12 mL/min/kg.
Take `Cc1sc2ncnc(N3CCC(C(=O)N4CC[C@H](F)C4)CC3)c2c1C` [11b]: in data set [2], the “predicted CLhep, rat” value is 68 mL/min/kg. For the same compound, the “predicted CLhep, human” value in data set [4] is recorded as 14 mL/min/kg.
